Compounds with a hit are over-represented: about 2% of the library has one in this group of screens.
NR2E3 ag-1 – activates human NR2E3 receptor | Q9Y5X4 | CHO-S Gal4-NCOR/VP16-NR2E3 two-hybrid, luciferase | inhibition of corepressor binding, % at 3.98 µM | 360,000 tested, 0.35% active;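 active means inhibition above the mean of all tested compounds plus 3 SD, cut at about 70% in these data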;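 further: 0% = DMSO with NR2E3 transfected cells and 100% = cells lacking NR2E3 construct; higher means lower luciferase signal from less NR2E3 corepressor binding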
Target sequence (Q9Y5X4 whole entry, looked up, the tested form may be a part): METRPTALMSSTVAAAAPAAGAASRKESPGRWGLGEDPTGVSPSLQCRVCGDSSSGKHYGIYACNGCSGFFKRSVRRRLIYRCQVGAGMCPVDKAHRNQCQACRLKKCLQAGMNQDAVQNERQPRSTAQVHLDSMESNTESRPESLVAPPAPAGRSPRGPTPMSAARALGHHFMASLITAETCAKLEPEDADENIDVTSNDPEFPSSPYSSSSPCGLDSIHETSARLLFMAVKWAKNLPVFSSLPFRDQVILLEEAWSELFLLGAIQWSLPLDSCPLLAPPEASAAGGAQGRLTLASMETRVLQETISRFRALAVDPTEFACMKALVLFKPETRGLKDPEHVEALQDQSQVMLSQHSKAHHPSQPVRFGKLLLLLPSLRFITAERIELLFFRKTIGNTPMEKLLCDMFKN
HIF act – HIF pathway transcriptional activation | U2OS HRE-luciferase reporter, luminescence; normalized: DMSO 0%, desferrioxamine 100% | activation, % at 7.5 µM (by protocol) | 300,000 tested, 0.32% active | AID 1910;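 active means mean activation of at least 10% of the iron chelator positive control signal, with at least half of replicates also reaching 10%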
TROY NFkB inh – inhibitors of TROY-dependent NF-kB signaling; inhibition, % at 10 µM; 360,000 tested, 0.98% active; AID 1347056; Q293 LMP1-TROYcd NF-kB luciferase reporter, 4 h;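 active means compounds whose plate-normalised and pattern-corrected inhibition of the luciferase reporter signal at the single screening dose is 50% or more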
LMP1 NFkB inh – reduces LMP1-driven NF-kappaB luciferase signal; inhibition, % at 12.5 µM; 350,000 tested, 0.69% active; LMP1-induced NF-kappaB luciferase reporter cells, luminescence; AID 504558; in the data active means inhibition above about 41%;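 further: 0% = neutral control wells and 100% = reference inhibitor control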
NR2E3 ag-2 – NR2E3 (human) agonism. Q9Y5X4. inhibition of corepressor binding, % at 4.78 µM. 320,000 tested, 0.12% active. AID 2300. GST-NR2E3/biotin-RetCOR TR-FRET, 1536-well;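 active means percent inhibition above the cutoff of mean plus 3 SD of all tested compounds, set per screening campaign, cut at about 20% in these data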;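 further: 0% = DMSO wells and 100% = biotin wells as full block of FRET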
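Material: NR2E3–RetCOR corepressor complex / Amount: 1.35 nM GST-NR2E3 / Medium: Tris pH 7.5 / Compound: single nominal compound dose of 4.8 µM / Incubation: 5 h at 4 °C / Technique: TR-FRET, Eu(K)-anti-GST donor, streptavidin-D2 acceptor, ex 340, em 617/671 nm / Read-out basis: percent loss of FRET ratio relative to control wells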
An asterisk follows results filed as active; ? = inconclusive; . = no result given.

SMILES	NR2E3 ag-1	HIF act	TROY NFkB inh	LMP1 NFkB inh	NR2E3 ag-2
Cc1ccc(CNc2ccc3c(c2)nc(C)n3C)cc1	-117	?	42	20	-2
COc1cccc(/C=C(\C#N)c2nc3ccc(C)cc3[nH]2)c1OCC(=O)O	-34	-16	-25	-11	0
CCOC(=O)c1c(CN2CCNCC2)nc2ccc(Cl)cc2c1-c1ccccc1	-10	.	10	-6	.
CCOc1cc(C2c3c(n[nH]c3C)C(=O)N2c2ccc(Br)cc2)ccc1O (configuration not stated)	-7	-31	50*	-10	1
Cc1ccc(N2CC(C(=O)N3CCC(C(=O)Nc4nnc(C(C)(C)C)s4)CC3)CC2=O)cc1 (configuration not stated)	0	0	-9	0	0
Cc1ccc(/C=N/NS(=O)(=O)c2ccc([N+](=O)[O-])cc2)o1	7	0	-1	4	-1
CCCCC(=O)NC(c1ccc(N(CC)CC)cc1)c1ccc2cccnc2c1O (configuration not stated)	-24	97*	33	82*	1
COC(=O)c1ccccc1S(=O)(=O)N1CCC(C(=O)NCc2ccccn2)CC1	-59	.	6	-3	.
Cc1ccc2c(c1)CCCN2S(=O)(=O)c1cccc(C(=O)Nc2ccccc2C(=O)O)c1	33	0	55*	17	-4
C=C(C)Cc1c(C)c(C#N)c2[nH]c3ccccc3n2c1=O	-14	-8	32	6	-3
CCCCN(C(=O)c1cccc(-n2cnnn2)c1)c1c(N)n(CCCC)c(=O)[nH]c1=O	-3	.	-17	-3	.
O=C1NCCN1CCNS(=O)(=O)c1ccc(F)cc1	-7	0	65*	-6	0
Cc1ccc(Nc2nc(NCc3cccs3)nc3ccsc23)c(C)c1	35	.	40	.	.
O=C(CNC(=O)c1cccc(Cl)c1)NCCCSc1ccccc1	-22	0	-4	7	-1
CCOC(=O)C(C)Sc1nc(-c2ccccn2)ncc1OC (configuration not stated)	44	0	3	1	-4
CSc1nc(N)nc2c1ncn2Cc1ccccc1	-41	.	10	3	.
CCN1CCN(CCNC(=O)c2ccc(/C=C3/Sc4ccccc4N(Cc4cccc(Cl)c4)C3=O)cc2)CC1	19	0	83*	-11	-2
Cc1cc(-c2ccc(F)cc2)n2ncc(-c3ccccc3)c2n1	39	.	79*	.	.
O=S(=O)(Nc1nc2ccccc2nc1Nc1ccc2c(c1)OCO2)c1ccc(F)cc1	-12	0	58*	10	-3
CC(C)(C)c1nn(-c2ccccc2)c2[nH]c(=O)c(CNc3ccc4c(c3)OCCO4)cc12	-15	0	82*	27	8
CCN=C1SC(CC(N)=O)C(=O)N1CC (configuration not stated)	13	0	-5	1	1
COc1cc(/C=C/C(=O)OCC(=O)Nc2ccccc2Sc2ccc(Cl)cc2)ccc1O	-4	0	52*	-2	3
CCOC(=O)CCCNC(=O)CN1C(=O)NC(c2ccccc2)(c2ccccc2)C1=O	13	0	3	-4	1
O=C(O)C(Cc1ccccc1)N1C(=O)/C(=C/C=C/c2ccco2)SC1=S (configuration not stated)	-23	0	1	1	.
CC(C)c1noc2ncc(C(=O)c3cc(Cl)cc(Cl)c3O)cc12	24	0	62*	7	5
SMILES	NR2E3 ag-1	HIF act	TROY NFkB inh	LMP1 NFkB inh	NR2E3 ag-2
Cc1cccc(C(=O)n2c(=S)nc3cc(C)ccn32)c1	-133	0	71*	33	3
Cc1ccc(N=Nc2ccc(O)c3ncccc23)cc1	28	147*	-33	13	4
COCC(=O)n1nc(NCc2ccc(OC)cc2)nc1NCc1ccc(OC)cc1	-12	0	-7	5	2
CCCCCCCCCCS(=O)(=O)N/N=C/c1ccc([N+](=O)[O-])cc1	7	0	51*	5	-2
c1ccc(N2CCN(c3nc4cc5c(cc4s3)OCO5)CC2)cc1	-106	3	-20	-2	2
N/C(=N\OC(=O)c1ccc(Cl)cc1Cl)c1ccc(Cl)cc1	-8	2	67*	-19	0
COC(=O)c1cc(S(=O)(=O)NCc2ccccc2OC)cn1C	6	71*	2	8	-2
CC(C)NC(=O)C1(N2C(=O)c3ccccc3C2=O)CCCC1	2	.	3	-3	.
Cc1ccccc1-n1nc(C(=O)c2cccs2)cc(-c2nc3ccccc3[nH]2)c1=N	5	0	-19	15	1
CC(=O)c1ccc(NC(=O)c2ccc(NC(=O)CCS(=O)(=O)c3cccs3)cc2)cc1	3	4	51*	8	4
Cc1cc(N2CCN(C)CC2)nc2ccc(NC(=S)NCCC(C)C)cc12	21	0	54*	4	1
O=C(NNS(=O)(=O)c1ccccc1F)c1sccc1-n1cccc1	-7	0	3	-1	0
Oc1c(N=NC(=S)Nc2ccccc2F)c2ccccc2n1Cc1ccc(F)cc1	7	1	-5	51*	-1
CCOC(=O)c1sc(NC(=O)c2cc(-c3ccccc3)nc3ccccc23)c(C#N)c1C	1	0	63*	25	2
C/C(=N/NC(=O)c1ccc(C(C)(C)C)cc1)c1ccccn1	-21	1	-41	47*	3
O=C(Nc1ccc(Cl)cc1)/C(=C/c1cccc(O)c1)c1nc2ccccc2s1	30	-6	83*	-3	0
O=S1(=O)CCC(NS(=O)(=O)c2ccc3ccccc3c2)C1 (configuration not stated)	-15	0	-28	1	2
CCCN(C(=O)COC(=O)c1nc2nc(C)cc(C)n2n1)C1CCS(=O)(=O)C1 (configuration not stated)	-23	.	-15	9	3
CN(C)c1nc(-c2ccccn2)nnc1-c1ccccc1	10	105*	-18	-18	2
CCc1nnc(SC(C)C(=O)Nc2nccs2)n1C (configuration not stated)	9	0	-4	-6	2
Cc1ccc2nc(-c3cccnc3)c(Nc3ccccc3C)n2c1	9	-1	5	-2	3
CC(=O)Nc1ccc(NC2=C/C(=N/S(=O)(=O)c3cccs3)c3ccccc3C2=O)cc1	17	-2	67*	2	3
CC1(C)Cc2cccc(OC(=O)NCCc3ccc(F)cc3)c2O1	-3	.	-17	.	.
Cc1ccc(-c2nnc(Nc3ccccc3)o2)cc1	-96	-2	66*	36	2
COc1ccc(NS(=O)(=O)c2ccc(Br)cc2)cn1	6	-1	-9	4	1
CC(=O)c1cccc(-c2csc3ncnc(Sc4nnnn4C)c23)c1	30	.	19	.	.
